Test results from article PMC7586065 (Neoplasia (New York, N.Y.), 2020).
Like-named read-outs stand apart in the source and are kept apart here.

Assays:
PI3Kα [1] = details: cited from earlier work
PI3Kγ [2] = details: cited from earlier work
OCI-LY19 = details: data in the literature; cited from earlier work
Toledo = details: data in the literature; cited from earlier work
Pfeiffer = details: data in the literature; cited from earlier work
WSU-DLCL2 = details: data in the literature; cited from earlier work
PI3Kδ signaling = details: read-out: EC50 of inhibition of PI3Kδ signaling; cell-based assay; cited from earlier work
PI3Kα [3] = molecular target: PI3Kα (Mus musculus, UniProt P42337); assay: Cell-based pAKT AlphaLISA, IGF-1 stimulated C2C12 cells
PI3Kα, sequence (P42337 whole entry): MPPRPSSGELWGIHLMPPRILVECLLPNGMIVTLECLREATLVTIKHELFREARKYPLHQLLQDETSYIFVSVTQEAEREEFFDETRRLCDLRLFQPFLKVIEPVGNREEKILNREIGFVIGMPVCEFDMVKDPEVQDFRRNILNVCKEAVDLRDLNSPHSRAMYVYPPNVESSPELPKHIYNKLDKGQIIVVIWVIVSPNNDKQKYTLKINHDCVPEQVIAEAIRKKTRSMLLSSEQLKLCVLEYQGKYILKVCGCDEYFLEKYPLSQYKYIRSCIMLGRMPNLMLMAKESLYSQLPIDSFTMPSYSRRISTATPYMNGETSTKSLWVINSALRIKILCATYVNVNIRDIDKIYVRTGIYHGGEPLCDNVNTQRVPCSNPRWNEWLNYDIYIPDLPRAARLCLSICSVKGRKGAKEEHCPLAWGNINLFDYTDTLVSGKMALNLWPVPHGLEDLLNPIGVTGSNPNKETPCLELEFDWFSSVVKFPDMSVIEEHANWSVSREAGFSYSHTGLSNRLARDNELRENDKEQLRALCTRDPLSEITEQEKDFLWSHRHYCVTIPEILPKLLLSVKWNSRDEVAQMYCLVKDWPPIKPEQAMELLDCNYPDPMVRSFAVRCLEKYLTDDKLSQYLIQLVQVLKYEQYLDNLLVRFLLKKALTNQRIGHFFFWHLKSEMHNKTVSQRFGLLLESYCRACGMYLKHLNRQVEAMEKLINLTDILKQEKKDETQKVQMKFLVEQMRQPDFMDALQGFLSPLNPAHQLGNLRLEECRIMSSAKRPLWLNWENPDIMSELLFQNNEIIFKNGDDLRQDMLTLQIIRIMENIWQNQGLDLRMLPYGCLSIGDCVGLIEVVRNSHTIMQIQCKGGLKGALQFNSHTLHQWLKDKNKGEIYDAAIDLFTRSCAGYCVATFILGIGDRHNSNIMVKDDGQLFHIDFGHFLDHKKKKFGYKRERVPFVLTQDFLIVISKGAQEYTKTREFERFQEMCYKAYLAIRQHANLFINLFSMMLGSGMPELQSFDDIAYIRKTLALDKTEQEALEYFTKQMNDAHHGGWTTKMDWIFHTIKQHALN
PI3Kα, sequence (P26450 whole entry partner): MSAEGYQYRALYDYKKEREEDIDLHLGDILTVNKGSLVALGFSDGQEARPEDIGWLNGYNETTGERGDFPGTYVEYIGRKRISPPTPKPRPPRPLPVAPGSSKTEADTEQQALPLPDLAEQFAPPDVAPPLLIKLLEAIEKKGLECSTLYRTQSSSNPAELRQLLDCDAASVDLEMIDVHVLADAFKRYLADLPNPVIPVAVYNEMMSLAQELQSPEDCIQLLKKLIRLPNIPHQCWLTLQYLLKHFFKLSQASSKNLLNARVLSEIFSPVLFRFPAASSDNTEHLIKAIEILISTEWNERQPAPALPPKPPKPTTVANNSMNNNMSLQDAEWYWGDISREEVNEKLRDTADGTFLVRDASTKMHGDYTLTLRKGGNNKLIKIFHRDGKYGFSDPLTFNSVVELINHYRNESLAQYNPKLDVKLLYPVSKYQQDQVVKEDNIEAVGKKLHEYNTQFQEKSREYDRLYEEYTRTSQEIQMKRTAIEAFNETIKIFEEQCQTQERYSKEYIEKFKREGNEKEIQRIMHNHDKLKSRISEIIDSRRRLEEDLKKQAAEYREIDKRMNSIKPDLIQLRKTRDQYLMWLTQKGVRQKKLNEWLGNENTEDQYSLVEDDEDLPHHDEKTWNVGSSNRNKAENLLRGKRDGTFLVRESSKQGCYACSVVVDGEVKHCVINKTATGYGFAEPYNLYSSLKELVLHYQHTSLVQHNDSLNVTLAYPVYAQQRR

PI3Kγ [4] = molecular target: PI3Kγ (Mus musculus, UniProt Q9JHG7); assay: Cell-based pAKT AlphaLISA, C5a stimulated RAW264.7 cells
PI3Kγ, sequence (Q9JHG7 whole entry): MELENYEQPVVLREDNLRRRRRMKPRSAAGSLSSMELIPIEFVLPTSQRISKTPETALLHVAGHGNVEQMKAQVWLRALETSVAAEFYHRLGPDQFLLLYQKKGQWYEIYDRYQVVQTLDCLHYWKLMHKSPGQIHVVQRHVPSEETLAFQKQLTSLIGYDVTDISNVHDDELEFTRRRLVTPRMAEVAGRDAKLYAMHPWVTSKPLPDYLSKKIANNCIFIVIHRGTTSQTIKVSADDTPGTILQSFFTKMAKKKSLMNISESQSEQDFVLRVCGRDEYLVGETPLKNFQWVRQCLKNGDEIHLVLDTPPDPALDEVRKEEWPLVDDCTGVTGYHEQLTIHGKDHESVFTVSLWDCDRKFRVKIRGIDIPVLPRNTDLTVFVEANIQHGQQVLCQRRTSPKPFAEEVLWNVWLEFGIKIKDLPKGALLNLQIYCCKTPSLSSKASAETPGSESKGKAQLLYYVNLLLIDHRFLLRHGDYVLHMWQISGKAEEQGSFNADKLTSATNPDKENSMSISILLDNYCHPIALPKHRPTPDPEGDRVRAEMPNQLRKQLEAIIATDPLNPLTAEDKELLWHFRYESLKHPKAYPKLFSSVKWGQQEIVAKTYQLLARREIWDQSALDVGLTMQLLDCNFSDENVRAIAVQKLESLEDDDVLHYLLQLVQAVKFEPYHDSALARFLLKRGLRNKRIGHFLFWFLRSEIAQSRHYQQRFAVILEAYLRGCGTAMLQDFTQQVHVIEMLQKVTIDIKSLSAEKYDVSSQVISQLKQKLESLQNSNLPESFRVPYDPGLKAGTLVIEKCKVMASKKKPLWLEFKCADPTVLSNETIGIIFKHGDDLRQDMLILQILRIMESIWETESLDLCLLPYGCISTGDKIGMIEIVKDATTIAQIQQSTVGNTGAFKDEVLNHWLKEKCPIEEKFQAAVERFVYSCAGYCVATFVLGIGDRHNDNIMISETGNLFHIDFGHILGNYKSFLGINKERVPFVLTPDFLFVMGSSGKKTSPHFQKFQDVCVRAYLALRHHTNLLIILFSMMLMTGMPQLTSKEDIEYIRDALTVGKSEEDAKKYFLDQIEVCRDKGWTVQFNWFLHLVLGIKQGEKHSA
In short: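 RAW264.7 cells (DMEM, 10% FBS, penicillin/streptomycin, 37 °C) were stimulated with 80 ng/mL C5a for 5 min and given ten test-compound concentrations (0–100 µM) in triplicate. The PI3Kδ comparator used Raji cells stimulated with 3 µg/mL anti-IgM F(ab')2 for 10 min, dosed 0–3000 nM. pAKT was quantified by AlphaLISA, and IC50 was taken from signal–concentration curves.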

[5] = Pharmacokinetics in xenograft model; format: in vivo, SCID mice; details: CB17 SCID, mouse, plasma, po
In short: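 CB17 SCID mice bearing subcutaneous SU-DHL-6 tumours received test compound orally once daily in 1% carboxymethylcellulose/0.5% Tween 80. Heparinised blood was drawn predose and at 10, 30, 60, 120, 360, 600 and 1440 min on days 1 and 14. Plasma was spun at 4500 rpm, 10 min, 4 °C, then assayed by LC-MS/MS against a stable-isotope internal standard. Sub-LLOQ values were excluded.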

[6] = 100 mg/kg, 100 mg/kg once daily oral, day 1
[7] = 100 mg/kg, 100 mg/kg once daily oral, day 14
[8] = 200 mg/kg, 200 mg/kg once daily oral, day 1
[9] = 200 mg/kg, 200 mg/kg once daily oral, day 14

## COc1c(OCCCN2CCOCC2)ccc2c1N=C(NC(=O)c1cnc(N)nc1)N1CCN=C21 [Copanlisib]
OCI-LY19
  IC50: 1990 nM
Toledo
  IC50: 3500 nM
PI3Kα [1]
  IC50: […]
Pfeiffer
  IC50: 0.849 nM
WSU-DLCL2
  IC50: 123 nM
PI3Kγ [2]
  IC50: […]

## CC[C@H](Nc1ncnc2[nH]cnc12)c1nc2cccc(F)c2c(=O)n1-c1ccccc1 [Idelalisib]
PI3Kδ signaling
  EC50: 8.9 nM
PI3Kα [3]
  IC50: > 30000 nM
PI3Kγ [4]
  IC50: 1120 nM
[5]; [6]
  AUC(0-t): 6930 ng·h/mL
  Cmax: 4.17 ± 9.89 µM
  Tmax: 0.7 ± 0.3 h
[5]; [7]
  AUC(0-t): 5520 ng·h/mL
  Cmax: 5.05 ± 6.05 µM
  Tmax: 0.4 ± 0.2 h
[5]; 100 mg/kg, T1/2, 100 mg/kg once daily oral, day 1
  half-life: 3.4 ± 2 h
[5]; 100 mg/kg, T1/2, 100 mg/kg once daily oral, day 14
  half-life: 1.8 ± 0.6 h
[5]; [8]
  AUC(0-t): 29900 ng·h/mL
  Cmax: 11.1 µM
  Tmax: 0.8 ± 0.3 h
[5]; [9]
  AUC(0-t): 22400 ng·h/mL
  Cmax: 8.09 ± 0.93 µM
  Tmax: 0.7 ± 0.3 h
[5]; 200 mg/kg, T1/2, 200 mg/kg once daily oral, day 1
  half-life: 1.9 ± 0.5 h
[5]; 200 mg/kg, T1/2, 200 mg/kg once daily oral, day 14
  half-life: 4.3 ± 1.1 h
